Results taken from ChEMBL document CHEMBL1153830, “Treatment of a clinically relevant plant-pathogenic fungus with an agricultural azole causes cross-resistance to medical azoles and potentiates caspofungin efficacy” (2007).
≈ marks a conversion by molar mass, not a printed value. Calls of active or inactive are those of the source. The rule behind the calls is not given here.

How the values were obtained:
[1] = tested on: Colletotrichum graminicola; assay: Fungicidal activity against tebuconazole-adapted wild type Colletotrichum graminicola CgM2 assessed as cell wall rigidity deffect-related increase in apical cell diameter at 0.025 ug/ml after 3 days by differential interference contrast microscopy; type: functional, organism-based
Summary of the method: (§1)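 Mycelia were grown 3 days in liquid complete medium with caspofungin at 0–5 μg/ml. Cell wall rigidity and hyphal swelling were judged by Nomarski (DIC) light microscopy.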

[2] = tested on: Colletotrichum graminicola; assay: Fungicidal activity against tebuconazole-nonadapted wild type Colletotrichum graminicola CgM2 assessed as metabolically inactive hyphae at 0.025 ug/ml after 3 days by FUN1 staining-based fluorescence microscopy; type: functional, organism-based
Summary of the method: (§2)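 Mycelia were grown 3 days in liquid complete medium with drug at 0–5 μg/ml. Staining used 50 μM FUN-1 in 2% glucose and 10 mM HEPES (pH 7.2), 1 h at 27°C. Viability was scored by epifluorescence microscopy with a GFP-LP filter. Negative controls were killed with 70% ethanol for 30 min before staining.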

[3] = tested on: Colletotrichum graminicola; assay: Fungicidal activity against tebuconazole-nonadapted wild type Colletotrichum graminicola CgM2 assessed as deffects in cell wall rigidity at 0.025 ug/ml after 3 days by differential interference contrast microscopy; type: functional, organism-based; summary of the method: as §1
[4] = tested on: Colletotrichum graminicola; assay: Fungicidal activity against tebuconazole-nonadapted wild type Colletotrichum graminicola CgM2 assessed as metabolically inactive hyphae at 0.25 ug/ml after 3 days by FUN1 staining-based fluorescence microscopy; type: functional, organism-based; summary of the method: as §2
[5] = tested on: Colletotrichum graminicola; assay: Fungicidal activity against tebuconazole-nonadapted wild type Colletotrichum graminicola CgM2 infected in excised human skin assessed as inhibition of invasive colonized hyphal growth at epidermis at twofold ED90 after 4 days by Uvitex-2B staining-based fluorescence microscopy; type: functional, organism-based
Summary of the method: (§3)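 Excised human skin from reduction mammoplasty, all pieces from one donor, cut to 20 mm discs. Each disc got 15–20 prick wounds and 100 μl of 10^6 conidia/ml. Discs sat in a Franz diffusion cell at 32°C over isotonic NaCl for up to 4 days. Drug was applied at ED50, ED90 or 2× ED90, three pieces per condition. Biopsies were cryosectioned and Uvitex 2B-stained; hyphal area per section was measured by fluorescence.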

[6] = tested on: Colletotrichum graminicola; assay: Fungicidal activity against tebuconazole-nonadapted wild type Colletotrichum graminicola CgM2 infected in excised human skin assessed as inhibition of invasive colonized hyphal growth at dermis at ED90 after 4 days by Uvitex-2B staining-based fluorescence microscopy; type: functional, organism-based; summary of the method: as §3
[7] = tested on: Colletotrichum graminicola; assay: Fungicidal activity against tebuconazole-adapted wild type Colletotrichum graminicola CgM2 assessed as cell wall rigidity deffect-related cell wall swelling at 0.25 ug/ml after 3 days by differential interference contrast microscopy; type: functional, organism-based; summary of the method: as §1
[8] = tested on: Colletotrichum graminicola; assay: Fungicidal activity against tebuconazole-adapted wild type Colletotrichum graminicola CgM2 assessed as inhibition of radial growth rate at 23 degC in darkness; type: functional
Summary of the method: (§4)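 Radial growth on solid complete medium, 23°C, darkness. Colony diameters were read at 3 and 6 days after inoculation and compared with drug-free control plates. Azoles and picoxystrobin were dissolved in 12% (wt/vol) Cremophor EL and tested at 0–2.5 μg/ml. Caspofungin, amphotericin B and nystatin were dissolved in water and tested from 0.00025 μg/ml; caspofungin plates used sucrose (10 mg/ml) in place of glucose.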

[9] = tested on: Colletotrichum graminicola; assay: Fungicidal activity against tebuconazole-adapted wild type Colletotrichum graminicola CgM2 infected in excised human skin assessed as inhibition of invasive colonized hyphal growth at epidermis at ED90 after 4 days by Uvitex-2B staining-based fluorescence microscopy; type: functional, organism-based; summary of the method: as §3
[10] = tested on: Colletotrichum graminicola; assay: Fungicidal activity against tebuconazole-nonadapted wild type Colletotrichum graminicola CgM2 infected in excised human skin assessed as inhibition of invasive colonized hyphal growth at dermis at ED50 after 4 days by Uvitex-2B staining-based fluorescence microscopy; type: functional, organism-based; summary of the method: as §3
[11] = tested on: Colletotrichum graminicola; assay: Fungicidal activity against tebuconazole-nonadapted wild type Colletotrichum graminicola CgM2 assessed as deffects in cell wall rigidity at 2.5 ug/ml after 3 days by differential interference contrast microscopy; type: functional, organism-based; summary of the method: as §1
[12] = tested on: Colletotrichum graminicola; assay: Fungicidal activity against tebuconazole-adapted wild type Colletotrichum graminicola CgM2 infected in excised human skin assessed as inhibition of invasive colonized hyphal growth at dermis at ED90 after 4 days by Uvitex-2B staining-based fluorescence microscopy; type: functional, organism-based; summary of the method: as §3
[13] = tested on: Colletotrichum graminicola; assay: Fungicidal activity against tebuconazole-adapted wild type Colletotrichum graminicola CgM2 assessed as cell death at 0.25 ug/ml after 3 days by FUN1 staining-based fluorescence microscopy; type: functional, organism-based; summary of the method: as §2
[14] = tested on: Colletotrichum graminicola; assay: Fungicidal activity against tebuconazole-adapted wild type Colletotrichum graminicola CgM2 assessed as increase in metabolically inactive hyphal count at 2.5 ug/ml after 3 days by FUN1 staining-based fluorescence microscopy; type: functional, organism-based; summary of the method: as §2
[15] = tested on: Colletotrichum graminicola; assay: Fungicidal activity against tebuconazole-adapted wild type Colletotrichum graminicola CgM2 assessed as deffects in cell wall rigidity at 2.5 ug/ml after 3 days by differential interference contrast microscopy; type: functional, organism-based; summary of the method: as §1
[16] = tested on: Colletotrichum graminicola; assay: Fungicidal activity against tebuconazole-adapted wild type Colletotrichum graminicola CgM2 assessed as metabolically inactive hyphae at 0.025 ug/ml after 3 days by FUN1 staining-based fluorescence microscopy; type: functional, organism-based; summary of the method: as §2
[17] = tested on: Colletotrichum graminicola; assay: Fungicidal activity against tebuconazole-nonadapted wild type Colletotrichum graminicola CgM2 assessed as deffects in cell wall rigidity at 0.25 ug/ml after 3 days by differential interference contrast microscopy; type: functional, organism-based; summary of the method: as §1
[18] = tested on: Colletotrichum graminicola; assay: Fungicidal activity against tebuconazole-nonadapted wild type Colletotrichum graminicola CgM2 assessed as inhibition of radial growth rate at 23 degC in darkness; type: functional; summary of the method: as §4
[19] = tested on: Colletotrichum graminicola; assay: Fungicidal activity against tebuconazole-nonadapted wild type Colletotrichum graminicola CgM2 assessed as deffects in cell wall rigidity at hyphal apex at 0.25 ug/ml after 3 days by differential interference contrast microscopy; type: functional, organism-based; summary of the method: as §1
[20] = tested on: Colletotrichum graminicola; assay: Fungicidal activity against tebuconazole-nonadapted wild type Colletotrichum graminicola CgM2 assessed as cell death at 2.5 ug/ml after 3 days by FUN1 staining-based fluorescence microscopy; type: functional, organism-based; summary of the method: as §2
[21] = tested on: Colletotrichum graminicola; assay: Fungicidal activity against tebuconazole-nonadapted wild type Colletotrichum graminicola CgM2 infected in excised human skin assessed as inhibition of invasive colonized hyphal growth at epidermis at ED90 after 4 days by Uvitex-2B staining-based fluorescence microscopy; type: functional, organism-based; summary of the method: as §3
[22] = tested on: Colletotrichum graminicola; assay: Fungicidal activity against tebuconazole-adapted wild type Colletotrichum graminicola CgM2 infected in excised human skin assessed as inhibition of invasive colonized hyphal growth at hypodermis at ED90 after 4 days by Uvitex-2B staining-based fluorescence microscopy; type: functional, organism-based; summary of the method: as §3
[23] = tested on: Colletotrichum graminicola; assay: Fungicidal activity against tebuconazole-nonadapted wild type Colletotrichum graminicola CgM2 infected in excised human skin assessed as inhibition of invasive colonized hyphal growth at epidermis at ED50 after 4 days by Uvitex-2B staining-based fluorescence microscopy; type: functional, organism-based; summary of the method: as §3
[24] = Colletotrichum graminicola, CgM2, read-out: ED50 (the source's name)

With `CC[C@H](C)C[C@H](C)CCCCCCCCC(=O)N[C@H]1C[C@@H](O)[C@@H](NCCN)NC(=O)[C@@H]2[C@@H](O)CCN2C(=O)[C@H]([C@H](O)CCN)NC(=O)[C@H]([C@H](O)[C@@H](O)c2ccc(O)cc2)NC(=O)[C@@H]2C[C@@H](O)CN2C(=O)[C@H]([C@@H](C)O)NC1=O` [CASPOFUNGIN] the Activity [1] was “Active”, the Activity [2] was “inactive” and the Activity [3] was “inactive”. The Activity [4] was “Active”, the Activity [5] was “inactive” and the Activity [6] was “inactive”. The Activity [7] was “Active”, the ED90 [8] was 0.77 µg/mL (≈ 0.704 µM) and the EC50 [8, 24] was 0.006 µg/mL (≈ 0.00549 µM). The Activity [9] was “Active”, the Activity [10] was “inactive” and the Activity [11] was “Active”. For the same compound, the Activity [12] was “Active”, the Activity [13] was “Active” and the Activity [14] was “Active”. For the same compound, the Activity [15] was “inactive”, the Activity [16] was “Active” and the Activity [17] was “Active”. The ED90 [18] was 1.281 µg/mL (≈ 1.17 µM), the EC50 [18, 24] was 0.032 µg/mL (≈ 0.0293 µM) and the Activity [19] was “Active”. The Activity [20] was “Active”, the Activity [21] was “inactive” and the Activity [22] was “Active”. The Activity [23] was “inactive”.
